Only some compounds are listed: those with a hit (about 2.6% of all), similar ones and a draw of the others.
TNAP act hiacc: activators of human TNAP at high phosphate acceptor concentration; P05186; purified TNAP, CDP-star luminescence, 1 M DEA, 30 min; stronger effect = higher value; 0 = EDTA background, 1 = DMSO-only activity; activation factor at 20 µM; 200,000 tested, under 10 active;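 active = activation factor at least 2 at 20 µM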
Target sequence (P05186 whole entry, looked up): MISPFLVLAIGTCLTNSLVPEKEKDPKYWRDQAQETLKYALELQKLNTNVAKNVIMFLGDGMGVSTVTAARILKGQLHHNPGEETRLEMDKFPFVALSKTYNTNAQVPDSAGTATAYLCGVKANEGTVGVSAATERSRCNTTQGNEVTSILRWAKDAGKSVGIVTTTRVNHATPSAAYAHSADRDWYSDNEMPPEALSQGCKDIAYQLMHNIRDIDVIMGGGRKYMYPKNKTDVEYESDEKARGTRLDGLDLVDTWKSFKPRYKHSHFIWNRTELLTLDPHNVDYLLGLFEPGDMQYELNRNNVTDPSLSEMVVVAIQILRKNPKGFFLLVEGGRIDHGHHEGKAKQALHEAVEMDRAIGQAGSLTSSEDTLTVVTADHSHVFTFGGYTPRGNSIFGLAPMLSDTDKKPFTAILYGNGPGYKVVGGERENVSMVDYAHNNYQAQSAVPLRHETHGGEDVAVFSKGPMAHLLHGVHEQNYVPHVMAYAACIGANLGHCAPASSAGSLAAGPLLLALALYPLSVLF
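system = human TNAP | amount = enzyme diluted 1/800 final | reagent = 100 µM CDP-star substrate | signal = luminescent substrate turnover signal | dosing = one dose, 20 µM | benchmarks = EDTA negative control, DMSO positive control | measure = activation factor | timing = 30 min reaction, room temperature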
Arbovirus anti: arbovirus infection inhibition; arbovirus infection cell-based antiviral screen; inhibition, % at 10 µM; 0.37% of 200,000 active; in the data active = inhibition above about 30%
WT yeast gro inh: growth inhibition of WT yeast, mitochondrial fusion screen; 2.1% of 190,000 active; AID 1362; inhibition, % at 10 µM; mitochondrial fusion phenotypic screen, WT strain; in the data active = inhibition above about 58%; tested in S. cerevisiae
TNAP inh noacc: TNAP (human) inhibition, acceptor-free conditions; P05186; purified TNAP, CDP-star luminescence, 30 min; inhibition, % at 20 µM; 0.26% of 200,000 active; AID 1012;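 active = tissue-nonspecific alkaline phosphatase inhibition above about 50% at 20 µM in the single-dose screen, limit read from the data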
TNAP inh hiacc: inhibitors of human TNAP at high phosphate acceptor concentration; P05186; purified TNAP, CDP-star luminescence, 1 M DEA; inhibition, % at 20 µM; 0.03% of 200,000 active; AID 1135;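 active = over 50% inhibition of tissue-nonspecific alkaline phosphatase at 20 µM in the single-dose screen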
Of the large screens only hits and unclear results are named; the others gave an inactive call.

COc1ccc(NC(=O)CN(c2ccc(C)cc2)S(C)(=O)=O)c(OC)c1	WT yeast gro inh 62
CCOc1cccc(CNc2ccc(O)cc2)c1OCc1ccccc1Cl	none
c1ccc(C(Cc2nc(-c3cccnc3)no2)c2ccccc2)cc1	none
CC(C)c1ccccc1NC(=S)NN(Cc1ccccc1)c1ccccc1	WT yeast gro inh 62
Cn1ncc2c1ncn1nc(CCc3ccccc3)nc21	TNAP inh noacc 59
COC(=O)c1ccccc1NC(=S)N(Cc1ccc2c(c1)OCO2)Cc1cc2cccc(C)c2[nH]c1=O	none
COc1cc(C2OCC3C(c4ccc(OC5OC(CO)C(O)C(O)C5O)c(OC)c4)OCC23)ccc1O (stereo not given)	TNAP inh noacc 64
Fc1ccc(NC(=S)NCc2ccccc2Cl)cc1	none
Cc1ccc(-n2cccc2/C=C2/C(=N)N3C(=NC2=O)SN=C3S(C)(=O)=O)cc1	Arbovirus anti 47
COc1ccc(CCn2nnnc2C(C(C)C)N2CCN(c3ncccn3)CC2)cc1OC (stereo not given)	WT yeast gro inh 62
S=C(Nc1cccnc1)NC1CCCC1	none
Nc1cc(Cl)ccc1N1CCCCCC1	none
CS(=O)(=O)C1=NSC2=NC(=O)/C(=C\c3ccc(-c4ccccc4)o3)C(=N)N21	Arbovirus anti 60
CC/C(=C\C1CCCCC1)C(NP(=O)(c1ccccc1)c1ccccc1)c1ccccc1 (stereo not given)	WT yeast gro inh 79
COC(=O)c1cc(N2CCN(C)CC2)nc2ccccc12	none
N#Cc1c(Cl)nsc1NC(=O)c1ccccc1	none
Cc1ccc(NC(=O)CCn2nc([N+](=O)[O-])cc2C)nc1	none
CCCc1cc(-c2nc(N)ncc2-c2csc(C)n2)c(O)cc1OC	none
CCCC(C(=O)NCc1ccco1)N(C(=O)CNS(=O)(=O)c1ccccc1)c1ccccc1OC (stereo not given)	none
C[C@]1(C(=O)NCCCNc2ncc(C(F)(F)F)cc2Cl)C=C[C@@H](Cc2ccccc2)N1C(=O)c1ccccc1	WT yeast gro inh 75
CCOC(=O)N1CCC(Nc2c(Nc3cccc(CC)c3)c(=O)c2=O)CC1	Arbovirus anti 36
c1ccc(-c2nc(-c3ccccn3)no2)cc1	none
O=C(N/N=C/c1cccs1)c1ccc2c(c1)OCO2	none
CC(=O)OCC1OC(n2ncc(=O)n(Cc3ccccc3)c2=O)C(OC(C)=O)C1OC(C)=O (stereo not given)	none
CCOC(=O)c1csc(NC(=O)CC2CCCC2)n1	Arbovirus anti 30.2
S=c1[nH]nc(-c2ccccn2)n1/N=C/c1cccc2ccccc12	none
CCN1/C(=C/c2ccc3cc(C)cc(C)c3[n+]2CC)Sc2cc(C)ccc21	WT yeast gro inh 95
CC1CCC(C(C)C)C(OC(=O)COC(=O)c2cccn2C)C1 (stereo not given)	WT yeast gro inh 74.2
COc1c(OC(C)=O)ccc(/C=C/c2ccc3cccc(OC)c3n2)c1[N+](=O)[O-]	none
CC1CC(C)CN(CCOc2ccc(Br)cc2)C1 (stereo not given)	none
CS(=O)(=O)C1=NSC2=NC(=O)/C(=C\c3cccn3-c3ccccc3Cl)C(=N)N21	Arbovirus anti 51
Brc1ccc(-c2nnc(-c3ccccc3)c(N3CCSCC3)n2)cc1	WT yeast gro inh 63
Nc1nc(COc2ccc3ccccc3c2)cs1	WT yeast gro inh 75
COc1ccc2ccccc2c1/C=N/N1C(=O)CSC1=S	Arbovirus anti 32
CCn1c(=N)n(CC(=O)C23CC4CC(CC(C4)C2)C3)c2ccccc21	WT yeast gro inh 89.6
CCCCCCCC[n+]1cccc2c3ccccc3ccc21	WT yeast gro inh 80
C[n+]1c2n(c3ccccc31)N=C(c1cc(C(C)(C)C)c(O)c(C(C)(C)C)c1)CS2	WT yeast gro inh 76
O=C(/C=C/c1ccccc1)N1CCC(Cc2ccccc2)CC1	none
O=C(Nc1cc(Cl)ccc1Oc1ccccc1)c1ccccc1F	none
COC(=O)Cn1ccc(-c2ccc(Cl)cc2)c(C#N)c1=O	none
CCCN1Cc2cccc(C(=O)NC(CC(=O)OCC)c3ccc(C)cc3)c2C1=O (stereo not given)	WT yeast gro inh 66.0
O=Nc1ccc(NOC(=O)c2ccccc2Br)cc1	WT yeast gro inh 59
COc1ccc(CCNC(=S)Nc2cc(C)ccc2C)cc1	WT yeast gro inh 63.3

Source: PubChem BioAssay (several laboratories)
